# From paper PMC4176526 (Bioorganic & medicinal chemistry letters, 2014)
# Target: Myc-tagged Akt1 (Homo sapiens, UniProt P31749)
# Assay type: biochemical
# Details: at 5 µM, immunoblot
# Procedure, shortened: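 HEK293 cells transfected with Myc-tagged Akt1; the kinase was immunoprecipitated with anti-Myc antibody. The immobilized enzyme was incubated with a GSK3β fusion protein substrate, with or without test compound. Phospho-GSK3β was detected by immunoblot, and an approximate IC50 was estimated from the blots.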
# Chain of Myc-tagged Akt1 (P31749 whole entry): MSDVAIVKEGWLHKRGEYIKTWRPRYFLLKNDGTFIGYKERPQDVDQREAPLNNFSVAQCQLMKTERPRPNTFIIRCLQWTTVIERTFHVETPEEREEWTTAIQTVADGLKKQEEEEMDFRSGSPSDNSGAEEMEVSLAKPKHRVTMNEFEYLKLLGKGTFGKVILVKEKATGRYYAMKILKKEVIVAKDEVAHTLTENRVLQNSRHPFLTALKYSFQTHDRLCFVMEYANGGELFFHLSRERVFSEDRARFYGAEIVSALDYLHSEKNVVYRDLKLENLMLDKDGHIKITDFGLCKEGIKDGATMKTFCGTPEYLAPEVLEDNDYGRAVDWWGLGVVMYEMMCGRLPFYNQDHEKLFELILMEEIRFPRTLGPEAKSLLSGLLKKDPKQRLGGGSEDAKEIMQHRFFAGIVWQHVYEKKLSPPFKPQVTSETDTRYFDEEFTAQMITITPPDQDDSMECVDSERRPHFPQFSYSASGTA
structure (smiles),measurement,value
NC1(c2ccc(-c3nc4ccn5c(=O)[nH]nc5c4cc3-c3ccccc3)cc2)CCC1 [MK2206],phosphorylation of GSK3β,completely blocks
